Screening results from PubChem.
PRMT1 FP inh: blocks human protein arginine methyltransferase 1; inhibition, % at 2.79 µM; recombinant PRMT1, activity-based probe fluorescence polarization; Q99873; actives 1.3% (n = 370,000);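 active = inhibition above about 21% made by adding two undisclosed values, limit read from the data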
Target sequence (Q99873 whole entry, looked up): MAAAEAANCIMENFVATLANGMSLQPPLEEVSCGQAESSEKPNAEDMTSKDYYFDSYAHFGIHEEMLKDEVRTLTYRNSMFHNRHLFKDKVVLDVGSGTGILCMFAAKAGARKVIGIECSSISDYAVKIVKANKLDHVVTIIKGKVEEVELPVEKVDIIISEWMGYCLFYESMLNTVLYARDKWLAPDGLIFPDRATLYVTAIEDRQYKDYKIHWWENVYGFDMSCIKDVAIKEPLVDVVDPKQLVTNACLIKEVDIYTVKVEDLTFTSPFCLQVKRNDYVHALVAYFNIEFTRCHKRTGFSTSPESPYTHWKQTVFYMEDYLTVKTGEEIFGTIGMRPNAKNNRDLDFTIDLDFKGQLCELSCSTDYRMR
SIAE primary: blocks human sialic acid acetylesterase. Q9HAT2. SIAE FP-Rh probe binding, fluorescence polarization. inhibition, % at 9.66 µM. actives 0.69% (n = 370,000). AID 1053197;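 active = inhibition above a cutoff: mean of compounds within the control limits plus 3 SD of those, cut at about 17% in these data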
HTRA1 inhibitor: inhibitors of human serine peptidase HTRA1; actives 0.5% (n = 340,000); AID 504803; recombinant HTRA1, FP-rhodamine activity-based probe, fluorescence polarization; Q92743; inhibition, % at 5.96 µM; in the data active = inhibition above about 36%
rCAG binder: binds r(CAG) RNA repeats | r(CAG) RNA repeat, TO-PRO-1 dye displacement fluorescence | inhibition, % at 3 µM | actives 1.3% (n = 370,000) | AID 651821;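 active = inhibition above the plate cutoff, the mean of all test compounds on that plate plus 3 SD, cut at about 35% in these data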;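 also: higher means more dye released from RNA so lower well fluorescence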
mABHD4 FP: ABHD4 (mouse) inhibition, primary FP screen | Q8VD66 | purified mABHD4, FP-Rh probe fluorescence polarization | inhibition, % at 8.92 µM | actives 0.54% (n = 370,000);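 active = inhibition exceeding the mean over every tested compound plus 3 SD, cut at about 30% in these data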
Target sequence (Q8VD66 whole entry, looked up): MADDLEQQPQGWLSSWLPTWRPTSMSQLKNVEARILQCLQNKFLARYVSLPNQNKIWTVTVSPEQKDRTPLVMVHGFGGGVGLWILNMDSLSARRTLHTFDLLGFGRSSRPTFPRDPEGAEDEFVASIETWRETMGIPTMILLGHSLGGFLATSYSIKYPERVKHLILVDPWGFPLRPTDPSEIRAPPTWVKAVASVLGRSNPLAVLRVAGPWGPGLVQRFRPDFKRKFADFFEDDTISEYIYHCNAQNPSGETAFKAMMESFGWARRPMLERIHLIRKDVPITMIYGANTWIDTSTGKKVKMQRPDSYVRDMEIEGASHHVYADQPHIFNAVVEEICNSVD
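Test system: mABHD4 protein | Buffer or medium: HEPES pH 7.0 buffer, 150 mM NaCl, 0.01% Pluronic F-127 | Probe or stimulus: FP-Rh fluorescent activity-based probe, added after compound pre-incubation | Timing: Pre-incubation 45 min, probe exposure 60 min, at 25 °C | Technique: Fluorescence polarization, excitation 525 nm, emission 598 nm, BODIPY TMR filters | Repeats: Single well per compound (singlicate)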
TCR CD3 inh: blocks the human TCR-CD3 interaction; TAMRA-labeled TCR probe fluorescence, biochemical; inhibition, % at 9.4 µM; actives 0.37% (n = 360,000); AID 651800; in the data active = inhibition above about 19%;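 also: recombinant mutant TCR 2C K166C tagged with TAMRA read by polarization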
Large screens that a line does not name were inactive; ! = a repeat was not active. Sampled rows, rich in hits. Any-hit rate of the full collection: about 3.5%.

CCOC(=O)C1CCN(C(=O)Nc2ccc3nc(-c4ccco4)c(-c4ccco4)nc3c2)CC1	HTRA1 inhibitor 45 (no result: PRMT1 FP inh, SIAE primary, rCAG binder, mABHD4 FP, TCR CD3 inh)
NC(N)=N/N=C/c1ccc(OCc2ccccc2)c(OCc2ccccc2)c1	SIAE primary 25
Cc1c[nH]c2cccc(-c3ccc(OCc4ccccc4)cc3)c12	none (no result: HTRA1 inhibitor, TCR CD3 inh)
CCOc1cc(C2NC(=S)NC(C)=C2C(=O)Nc2ccccc2)ccc1O (stereo not drawn)	PRMT1 FP inh 22
N#C/C(=C\c1ccc(O)c(O)c1)S(=O)(=O)c1ccccc1	SIAE primary 20
Cc1ccccc1NC(=O)c1c(C)[nH]c(=S)c(C#N)c1-c1ccco1	PRMT1 FP inh 24
CC(=O)Nc1ccc(-c2cn3ccsc3n2)cc1	none
Cc1ccc2c(c1C)NC(C(=O)O)C1CC=CC21 (stereo not drawn)	HTRA1 inhibitor 51 (no result: PRMT1 FP inh, SIAE primary, rCAG binder, mABHD4 FP, TCR CD3 inh)
CCCCCCCCS(=O)c1sc2nc3c(cc2c1N)CCCC3 (stereo not drawn)	PRMT1 FP inh 23.9
CC1(C(=O)NS(=O)(=O)Cc2ccccc2)CCN1C(=O)Cc1ccccc1 (stereo not drawn)	none (no result: HTRA1 inhibitor)
COc1ccc(-c2c(C(F)(F)F)[nH]n3c(=O)cc(-c4ccccc4)nc23)cc1	rCAG binder 38
Cc1cc(C(=O)OCCCN(C)C2CN(Cc3cn(Cc4ccccc4C(F)(F)F)nn3)S(=O)(=O)C2)no1 (stereo not drawn)	none (no result: HTRA1 inhibitor, TCR CD3 inh)
O=c1[nH]c(Sc2ccc([N+](=O)[O-])cc2[N+](=O)[O-])nc2ccccc12	PRMT1 FP inh 23.3
CC1=C(C#N)C(=O)NC(=O)/C1=C\c1ccc(-c2cc(C)c(C)cc2[N+](=O)[O-])o1	PRMT1 FP inh 40, rCAG binder 55, mABHD4 FP 41
COC1=C(OC)C(=O)C(CCCCCCCCCCO)=C(C)C1=O	none (no result: HTRA1 inhibitor)
Cc1cccc(Nc2nc(N)nc(N)c2N=O)c1	none
Cc1ccccc1-n1c(SCC(=O)N2CCOCC2)nc(O)c(Cc2ccccc2)c1=O	PRMT1 FP inh 24
Cn1c(SCC(=O)N/N=C/C=C/c2ccco2)nc2ccccc21	PRMT1 FP inh 24
COc1cc2c(cc1OC)/C(=C/C#N)NC(C)(C)C2	none
CN(C)CCCNC(=O)C[C@H]1C[C@H](C(=O)N2CCCCC2)[C@@]2(CCc3ccccc3)c3[nH]c4cc(-c5ccco5)ccc4c3CCN2C1=O	none
Cc1cc(=O)[nH]c(SCC(=O)Nc2cccc(C)c2C)n1	none (no result: HTRA1 inhibitor, TCR CD3 inh)
CCc1nc(N[C@@H](Cc2c[nH]c3ccccc23)C(=O)O)c2oc3ccccc3c2n1	rCAG binder 36
COc1ccc(OC)c(CN2C(=O)CCCCC2(C)c2nnnn2C2CCCC2)c1 (stereo not drawn)	none (no result: HTRA1 inhibitor, TCR CD3 inh)
CNC(=O)COC(=O)C1CCN(S(=O)(=O)c2ccc3c(c2)OCCO3)CC1	none
Cc1ccc(C2=NN=C(NC(=O)CSc3nc(C)cc(C)n3)SC2)cc1	PRMT1 FP inh 90.7 (no result: HTRA1 inhibitor)
N#Cc1sc2nc(C3CC3)cc(-c3ccccc3)c2c1N	none
O=C(C[C@H]1C[C@H](C(=O)N2CCOCC2)[C@@]2(CCC3CCCC3)c3[nH]c4cc(-c5ccco5)ccc4c3CCN2C1=O)NCc1ccco1	PRMT1 FP inh 22
COC(=O)C1CN(Cc2ccc(F)cc2)CCS(=O)(=O)N1Cc1ccccc1 (stereo not drawn)	none (no result: HTRA1 inhibitor, TCR CD3 inh)
S=c1[nH]nc(-c2ccc3ccccc3n2)n1-c1ccc2ncccc2c1	PRMT1 FP inh 21.4
CC(C)CN1C(=O)[C@@]2(CC(=O)N(C)C2c2ccccc2)c2cc(-n3cc(CCc4ccccc4)nn3)ccc21 (stereo partly drawn)	none (no result: HTRA1 inhibitor, TCR CD3 inh)
CCCC[C@H](C(=O)N(C)c1ccccc1)[C@@H](O)c1ccc(Cl)cc1	none (no result: HTRA1 inhibitor, TCR CD3 inh)
O=C(NC1CCCCN(Cc2ccc(OC(F)(F)F)cc2)C1=O)c1cccc(C(F)(F)F)c1 (stereo not drawn)	none (no result: HTRA1 inhibitor, TCR CD3 inh)
CCN(CC)C(=O)CC[C@@H]1CC[C@]2(CCCN(Cc3nccs3)C2)O1	none (no result: HTRA1 inhibitor, TCR CD3 inh)
Cc1cc(-c2n[nH]c(=S)n2/N=C/c2ccc(Br)s2)n[nH]1	none
O=C(NCc1ccco1)O[C@H]1CC[C@@]23CCCN2C(=O)CCC[C@H]3C1	none (no result: HTRA1 inhibitor, rCAG binder, TCR CD3 inh)
O=[N+]([O-])c1cc2oc3c(c2c(C=NCc2ccncc2)c1O)CCCC3	HTRA1 inhibitor 50 (no result: PRMT1 FP inh, SIAE primary, rCAG binder, mABHD4 FP, TCR CD3 inh)
COCCCN1C(=O)[C@H](CC(=O)NCc2ccccc2)[C@]2(C(=O)OC)CCCCC=C12	none (no result: HTRA1 inhibitor, TCR CD3 inh)
Clc1ccc(N=c2ssnc2Cl)nc1	PRMT1 FP inh 21
Cc1nc(N2CCN(C(=O)COc3ccccc3C)CC2)c2c3c(sc2n1)CCCC3	none (no result: HTRA1 inhibitor, rCAG binder, TCR CD3 inh)
O=C(CSc1nnc(-c2ccncc2)n1Cc1ccco1)Nc1cccc(O)c1	none
CN(Cc1cn(Cc2ccccc2)nn1)S(=O)(=O)c1ccccc1Br	none (no result: HTRA1 inhibitor, TCR CD3 inh)
S=c1[nH]nc(-c2ccccc2)n1/N=C/c1ccc(Cl)cc1	PRMT1 FP inh 22
COc1cc(NC(=O)c2ccc(N)nc2)cc(C(=O)Nc2cccc(C(F)(F)F)c2)c1	none
COC(=O)c1c(C)cc(O)cc1O	none
COc1ccc([C@H]2Oc3cc(O)cc(O)c3C(=O)C2[C@@H]2C(=O)c3c(O)cc(O)cc3O[C@@H]2c2ccc(OC)cc2)cc1 (stereo partly drawn)	rCAG binder 58 (no result: HTRA1 inhibitor)
Cc1ccc(S(=O)(=O)C(C#N)c2nc3ccccc3nc2N2CC(C)OC(C)C2)cc1C (stereo not drawn)	rCAG binder 39.2
CC(C)=CCc1c(O)cc2c(=O)c3ccc(O)cc3oc2c1O	none
N#CC1=C(S)N=C(N)C(c2nc(-c3ccccc3)cs2)C12CCCC2 (stereo not drawn)	PRMT1 FP inh 33
CC(C)(C)NC(=O)c1ccccc1-c1nc2ccccc2s1	PRMT1 FP inh 24
C=CSc1sc(Cl)c(N2CCOCC2)c1[N+](=O)[O-]	none
Cc1ccc(Cn2cc(CN3[C@H](Cc4ccccc4)COc4cc(Br)ccc4S3(=O)=O)nn2)cc1	none (no result: HTRA1 inhibitor, TCR CD3 inh)
COCCN=C1NN=C(c2ccc(NC(C)=O)cc2)CS1	PRMT1 FP inh 22
CCOc1ccc(/C(CCC(=O)O)=N/NC(=S)NCCc2ccccc2)cc1	rCAG binder 36
O=C1CC(N2CCC(c3nc4ccccc4s3)CC2)C(=O)N1Cc1ccccc1 (stereo not drawn)	PRMT1 FP inh 23.7
CCOc1ccc(/C=N/Nc2nc(C)cs2)c(O)c1	PRMT1 FP inh 21
Nn1cc(-c2ccccc2)nc1SCC(=O)Nc1ccc(S(N)(=O)=O)cc1	PRMT1 FP inh 23
CN(Cc1ccc(F)cc1)C(=O)c1cccc2c1C(=O)N(Cc1cccnc1)C2	none (no result: HTRA1 inhibitor, TCR CD3 inh)
Cc1ccc(NNC(=O)c2ccno2)cc1C	PRMT1 FP inh 23.3
